According to ChEMBL document CHEMBL2331324, “Synthesis and biological evaluation of guanidino analogues of roscovitine” (Eur J Med Chem, 2013):

Key:
[1] = target: Aurora kinase A/B (Homo sapiens) (UniProt Q96GD4+O14965); assay: Activity at Aurora kinase A/B in human MCF7 cells assessed as histone H3 phosphorylation at Ser10 at 100 uM after 24 hrs by flow cytometry relative to untreated control; type: cell-based
Outline: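 Flow cytometry on MCF7 cells exposed 24 h to 100 µM. About one million cells fixed in 90% methanol, rehydrated, and labelled with primary antibody to pH3 Ser10, then an Alexa Fluor 488 secondary. Alexa read at 488/525 nm (ex/em). The value is the fraction of pH3-positive cells in treated cultures divided by that in untreated control.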

MCF7 [2] = assay: Cell cycle arrest in human MCF7 cells assessed as accumulation of cells in G2+M phase at 100 uM after 24 hrs by propidium iodide staining based flow cytometry relative to untreated control; type: functional
Outline: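 Flow cytometry on MCF7 cells given 100 µM for 24 h. About one million cells fixed in 90% methanol and rehydrated. DNA stained with propidium iodide, read at 488/575 nm (ex/em). The value is the G2+M fraction of treated cells divided by the G2+M fraction of untreated control cells.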

MCF7 [3] = assay: Cytotoxicity against human MCF7 cells assessed as inhibition of cell viability after 72 hrs by calcien AM dye based fluorescence analysis; type: functional; details: MCF7, 72 h
Outline: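 MCF7 cells grown in DMEM with 10% FBS, 2 mM glutamine, penicillin and streptomycin at 37 °C and 5% CO2. About 10,000 cells per well, left 4 h, then a concentration range added in triplicate, DMSO ≤0.5% final. After 72 h, 1 µg/ml calcein AM (final) for 1 h; fluorescence read at 485/538 nm. Viability given as % of control; IC50 read graphically from dose-response curves; mean of ≥3 independent experiments.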

[4] = target: Cyclin-dependent kinase 2/cyclin E1 (Homo sapiens, UniProt P24941); assay: Inhibition of recombinant CDK2/cyclin E (unknown origin) using histone H1 as substrate in presence of [gamma-33P]ATP; type: protein-complex assay
[5] = target: Cyclin-dependent kinase 1/cyclin B1 (Homo sapiens, UniProt P06493); assay: Inhibition of recombinant CDK1/cyclin B (unknown origin) using histone H1 as substrate in presence of [gamma-33P]ATP; type: protein-complex assay
MCF7 [6] = assay: Ratio of compound IC50 to roscovitine IC50 for human MCF7 cells after 72 hrs by calcien AM dye based fluorescence analysis; type: functional
[7] = target: Cyclin-dependent kinase 2/cyclin E1 (Homo sapiens) (UniProt P24864+P24941); assay: Ratio of compound IC50 to roscovitine IC50 for recombinant CDK2/cyclin E (unknown origin); type: protein-complex assay
[8] = target: Cyclin-dependent kinase 1/cyclin B1 (Homo sapiens) (UniProt P06493+P14635); assay: Ratio of compound IC50 to roscovitine IC50 for recombinant CDK1/cyclin B (unknown origin); type: protein-complex assay
Sequence of Cyclin-dependent kinase 1/cyclin B1 (Homo sapiens) (P06493 whole entry, looked up): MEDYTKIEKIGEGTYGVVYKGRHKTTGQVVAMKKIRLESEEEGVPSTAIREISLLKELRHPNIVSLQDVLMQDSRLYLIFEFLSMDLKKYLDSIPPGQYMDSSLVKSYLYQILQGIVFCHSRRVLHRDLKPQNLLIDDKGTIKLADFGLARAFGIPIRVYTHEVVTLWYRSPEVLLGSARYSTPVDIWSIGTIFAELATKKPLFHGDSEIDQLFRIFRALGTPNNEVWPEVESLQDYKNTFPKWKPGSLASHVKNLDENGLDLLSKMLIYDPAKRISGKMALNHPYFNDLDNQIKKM
Sequence of Cyclin-dependent kinase 1/cyclin B1 (Homo sapiens) (P14635 whole entry, looked up): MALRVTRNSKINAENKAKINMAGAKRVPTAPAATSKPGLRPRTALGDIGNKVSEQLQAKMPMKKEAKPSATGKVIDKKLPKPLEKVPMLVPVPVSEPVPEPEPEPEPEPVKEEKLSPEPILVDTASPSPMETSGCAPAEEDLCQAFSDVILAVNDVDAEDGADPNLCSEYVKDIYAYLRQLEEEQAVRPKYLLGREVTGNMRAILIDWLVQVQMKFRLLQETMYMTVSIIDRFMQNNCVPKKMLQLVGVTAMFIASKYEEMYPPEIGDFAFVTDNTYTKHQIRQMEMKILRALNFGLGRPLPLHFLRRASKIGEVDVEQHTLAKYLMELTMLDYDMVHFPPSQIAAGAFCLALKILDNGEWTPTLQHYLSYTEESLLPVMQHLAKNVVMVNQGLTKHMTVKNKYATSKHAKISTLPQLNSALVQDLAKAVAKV

Sequence of Aurora kinase A/B (Homo sapiens) (O14965 whole entry, looked up): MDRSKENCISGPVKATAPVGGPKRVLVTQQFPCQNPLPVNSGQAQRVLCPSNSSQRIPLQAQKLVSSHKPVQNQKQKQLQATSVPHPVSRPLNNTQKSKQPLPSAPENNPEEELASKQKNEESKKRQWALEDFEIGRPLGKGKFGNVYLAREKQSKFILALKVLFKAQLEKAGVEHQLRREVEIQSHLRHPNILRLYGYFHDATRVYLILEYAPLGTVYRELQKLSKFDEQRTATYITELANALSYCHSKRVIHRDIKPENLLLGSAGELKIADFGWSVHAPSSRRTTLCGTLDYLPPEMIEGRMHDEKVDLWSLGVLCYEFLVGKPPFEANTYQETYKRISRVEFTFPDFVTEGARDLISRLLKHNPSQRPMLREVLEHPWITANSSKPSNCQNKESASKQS
Sequence of Aurora kinase A/B (Homo sapiens) (Q96GD4 whole entry, looked up): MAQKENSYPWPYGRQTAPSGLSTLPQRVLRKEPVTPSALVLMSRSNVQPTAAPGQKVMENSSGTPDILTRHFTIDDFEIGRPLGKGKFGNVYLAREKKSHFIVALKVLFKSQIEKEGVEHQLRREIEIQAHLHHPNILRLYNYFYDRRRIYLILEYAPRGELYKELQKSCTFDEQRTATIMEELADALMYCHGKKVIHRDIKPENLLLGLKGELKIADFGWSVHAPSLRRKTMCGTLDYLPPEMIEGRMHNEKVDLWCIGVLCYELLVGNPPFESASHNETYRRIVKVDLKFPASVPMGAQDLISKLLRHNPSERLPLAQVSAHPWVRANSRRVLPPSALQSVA
Sequence of Cyclin-dependent kinase 1/cyclin B1 (P06493 whole entry): as the sequence (P06493 whole entry, looked up) above
Sequence of Cyclin-dependent kinase 1/cyclin B1 (P14635 whole entry, further chain): as the sequence (P14635 whole entry, looked up) above

| SMILES | Ratio [1] | IC50 [4] [µM] | IC50 [5] [µM] | Ratio IC50 [7] | Ratio IC50 [8] | Ratio (MCF7 [2]) | IC50 (MCF7 [3]) [µM] | Ratio IC50 (MCF7 [6]) |
| --- | --- | --- | --- | --- | --- | --- | --- | --- |
| CC(C)n1cnc2c(NC(=N)N)nc(NC3CC3)nc21 | 0.17 | 0.5 | 6.4 | – | – | 2.4 | 5.4 | – |
| [N-]=[N+]=NCCn1cnc2c(NC(=N)N)nc(N)nc21 | – | 74.9 | > 100 | – | – | 1.4 | > 100 | – |
| CC(C)n1cnc2c(NC(=N)N)nc(OC[C@@H]3CCCN3)nc21 | 0.8 | 25.2 | > 100 | – | – | 1.7 | > 100 | – |
| CC[C@@H](N)COc1nc(NC(=N)N)c2ncn(C(C)C)c2n1 | 1.08 | 13.3 | 47.6 | – | – | 0.8 | > 100 | – |
| N=C(N)Nc1nc(N)nc2c1ncn2CC(F)(F)F | – | > 100 | > 100 | – | – | 0.8 | > 100 | – |
| CN(C)c1nc(N)nc2c1ncn2CCN=[N+]=[N-] | – | > 100 | > 100 | – | – | 1 | > 100 | – |
| CC(C)[C@H](CO)Nc1nc(NC(=N)N)c2ncn(C(C)C)c2n1 | 0.13 | 0.14 | 2 | – | – | 2.3 | 10.5 | – |
| CC(C)n1cnc2c(NC(=N)N)nc(NCCCCCCO)nc21 | 0.33 | 1.6 | 4.2 | – | – | 2 | 5.2 | – |
| CC(C)n1cnc2c(NC(=N)N)nc(OC[C@H]3CCCN3)nc21 | – | 23.6 | 81.5 | – | – | 1.3 | > 100 | – |
| CCn1cnc2c(NC(=N)N)nc(N)nc21 | 0.1 | 1.7 | 12.6 | 5 | 5 | 1.6 | 54.3 | 2 |
| CC[C@H](CO)Nc1nc(NCc2ccccc2)c2ncn(C(C)C)c2n1 [SELICICLIB] | – | – | – | – | – | – | 20.2 | – |
| CC(C)n1cnc2c(NC(=N)N)nc(N)nc21 | 0.18 | 1.3 | 14.8 | 5 | 5 | 2 | 97.2 | 4 |
| CC(C)n1cnc2c(NC(=N)N)nc(N3CCC[C@H]3CO)nc21 | 0.11 | 0.16 | 1.5 | – | – | 1.7 | 6.2 | – |
| Cn1cnc2c(NC(=N)N)ncnc21 | – | > 100 | > 100 | – | – | 1 | > 100 | – |

Further lines, with some results ahead:

| Ratio [1] | IC50 [4] [µM] | IC50 [5] [µM] | Ratio IC50 [7] | Ratio IC50 [8] | SMILES | Ratio (MCF7 [2]) | IC50 (MCF7 [3]) [µM] | Ratio IC50 (MCF7 [6]) |
| --- | --- | --- | --- | --- | --- | --- | --- | --- |
| – | > 100 | > 100 | – | – | N=C(N)Nc1nc(N)nc2c1ncn2CCO | 0.9 | > 100 | – |
| 0.09 | 1.8 | 1.1 | – | – | CC(C)[C@H](N)COc1nc(NC(=N)N)c2ncn(C(C)C)c2n1 | 1.7 | 3.4 | – |
| 0.07 | 6.2 | 8.1 | – | – | CC[C@H](N)COc1nc(NC(=N)N)c2ncn(C(C)C)c2n1 | 1.5 | 16.3 | – |
| 0.15 | 0.82 | 15.1 | – | – | CC(C)n1cnc2c(NC(=N)N)nc(NCCO)nc21 | 2.9 | 12.4 | – |
| 7 | 66.5 | > 100 | – | – | CC(C)Cn1cnc2c(NC(=N)N)nc(N)nc21 | 3.5 | 96.6 | – |
| – | 7.9 | 37.5 | – | – | CCn1cnc2c(N)nc(N)nc21 | 1.2 | > 100 | – |
| – | 22.2 | 64.9 | – | – | CC(C)n1cnc2c(N)nc(N)nc21 | 0.9 | > 100 | – |
| 0.09 | 0.071 | 1.1 | – | – | CC(C)[C@@H](CO)Nc1nc(NC(=N)N)c2ncn(C(C)C)c2n1 | 1.8 | 2.1 | – |
| 0.81 | 6.8 | 38.2 | – | – | Cn1cnc2c(NC(=N)N)nc(N)nc21 | 1.5 | > 100 | – |
| 0.18 | 0.18 | 4.1 | – | – | CC(C)n1cnc2c(NC(=N)N)nc(NCCCO)nc21 | 2.5 | 8.8 | – |
| – | > 100 | > 50 | – | – | N=C(N)Nc1nc(N)nc2c1ncn2CCN | 1 | > 100 | – |
| 0.1 | 0.67 | 6.2 | – | – | CC(C)n1cnc2c(NC(=N)N)nc(N3CCC[C@@H]3CO)nc21 | 2 | 20.4 | – |
| 0.39 | 8 | 15.6 | – | – | CC(C)[C@@H](N)COc1nc(NC(=N)N)c2ncn(C(C)C)c2n1 | 2.1 | 79.4 | – |
| 6.71 | 10.7 | 55.9 | – | – | CCCn1cnc2c(NC(=N)N)nc(N)nc21 | 4 | 36.5 | – |
